Assay results reported in paper PMC5110371 (Nature chemical biology, 2016).

Tests used:
Enolase [1] = biological target: Enolase (Homo sapiens, UniProt P09104); test: Enolase enzymatic activity in vitro; type: biochemical
Enolase [2] = test: Enolase enzymatic activity in vitro; type: biochemical
fungi = details: cited from earlier work
[3] = biological target: Triosephosphate isomerase (Homo sapiens, UniProt P60174); test: Thermal shift assay, internal control Triosephosphate isomerase; type: binding; details: cell lysates
Summary of the method: (§1)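 Lysates of D423 glioma cells overexpressing ENO1 or ENO2 were made in 20 mM Tris-HCl, 1 mM EDTA, 1 mM β-mercaptoethanol, pH 7.4, homogenised, sonicated and cleared at 20,000 g for 10 min. They were diluted 1:100 in enolase assay buffer (10 mM KCl, 5 mM MgSO4, 100 mM triethanolamine, pH 7.4), given test compound or vehicle, and heated 3 min at 50–90 °C. After 20,000 g spin, supernatant was immunoblotted (anti-vinculin, anti-TPI, both 1:3000).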

[4] = test system: D423 ENO1-deleted glioma cells; test: Time course of ATP; type: cell-based, human
[5] = Configurational stability in aqueous solution; type: physicochemical
[6] = test system: D423 ENO1-rescued glioma cells; test: Proliferation; type: cell-based, human
Summary of the method: (§2)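 Cells were seeded at 2 × 10^3 cells/well in 96-well plates and treated for 2 weeks across a concentration range. Medium was then refreshed, and Hoechst 33342 (total cells) plus YO-PRO-1 (apoptotic cells) were added at 1:1000 final dilution for 2 h at 37 °C. Wells were imaged and quantified by high-content imaging. Conditions were run in duplicate and expressed relative to vehicle.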

ENO2 [7] = biological target: T1, ENO2 (Homo sapiens, UniProt P09104); test: Ligand-induced thermal shift assay, lysates of D423 overexpressing ENO2; type: binding; details: 1 μM inhibitor, cell lysates
Summary of the method: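 Lysate in 20 mM Tris-HCl, 1 mM EDTA, 1 mM β-mercaptoethanol (pH 7.4), homogenised, sonicated and cleared at 20,000 g for 10 min. Diluted 1:100 in enolase buffer (10 mM KCl, 5 mM MgSO4, 100 mM triethanolamine, pH 7.4). Treated with 1 μM test compound or vehicle, heated at 50–90 °C for 3 min, recentrifuged. ENO2 in supernatant immunoblotted; band intensity plotted versus temperature.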

Vinculin = biological target: T2, Vinculin (Homo sapiens, UniProt P18206); test: Thermal shift assay, internal control Vinculin; type: binding; details: cell lysates
T2 sequence (P18206 1-1066 isoform P18206-2): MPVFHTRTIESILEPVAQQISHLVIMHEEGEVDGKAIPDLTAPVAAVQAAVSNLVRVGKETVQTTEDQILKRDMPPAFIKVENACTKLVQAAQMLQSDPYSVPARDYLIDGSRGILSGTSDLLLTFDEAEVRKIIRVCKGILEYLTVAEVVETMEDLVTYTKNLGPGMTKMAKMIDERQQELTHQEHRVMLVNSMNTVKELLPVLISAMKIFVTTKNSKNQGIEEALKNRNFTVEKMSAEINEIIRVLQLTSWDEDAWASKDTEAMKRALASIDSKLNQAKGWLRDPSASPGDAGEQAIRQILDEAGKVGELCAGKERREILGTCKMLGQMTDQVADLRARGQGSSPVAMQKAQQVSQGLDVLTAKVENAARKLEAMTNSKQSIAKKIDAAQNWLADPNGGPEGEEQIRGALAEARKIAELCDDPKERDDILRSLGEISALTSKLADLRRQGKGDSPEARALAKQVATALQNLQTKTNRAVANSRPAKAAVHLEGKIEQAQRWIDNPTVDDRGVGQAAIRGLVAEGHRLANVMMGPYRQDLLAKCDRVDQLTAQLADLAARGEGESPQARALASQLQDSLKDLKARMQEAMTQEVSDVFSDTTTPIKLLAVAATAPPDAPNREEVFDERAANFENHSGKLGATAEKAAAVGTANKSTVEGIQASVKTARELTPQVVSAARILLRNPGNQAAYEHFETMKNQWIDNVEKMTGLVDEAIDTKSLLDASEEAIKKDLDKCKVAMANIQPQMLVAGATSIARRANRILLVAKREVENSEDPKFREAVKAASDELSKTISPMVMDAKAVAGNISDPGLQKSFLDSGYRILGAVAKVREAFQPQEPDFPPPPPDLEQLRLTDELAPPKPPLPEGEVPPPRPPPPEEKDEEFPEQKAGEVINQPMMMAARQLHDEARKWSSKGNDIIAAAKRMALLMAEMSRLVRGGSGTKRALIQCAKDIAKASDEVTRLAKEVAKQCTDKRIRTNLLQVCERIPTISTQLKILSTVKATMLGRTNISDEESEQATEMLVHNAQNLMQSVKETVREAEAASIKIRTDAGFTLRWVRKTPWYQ
Summary of the method: as §1

ENO2 [8] = biological target: T1, ENO2; test: Thermal shift assay, purified recombinant human ENO2; type: binding; details: concentration not stated in the sentence (Supplementary Fig. 6: 1 µM or 25 µM)
Summary of the method: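 Diluted and treated with test compound or vehicle in enolase assay buffer (10 mM KCl, 5 mM MgSO4, 100 mM triethanolamine, pH 7.4). Heated 50–90 °C for 3 min, spun 20,000 g for 10 min, supernatant ENO2 immunoblotted.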

[9] = test system: Gli56 ENO1-deleted glioma cells; test: Proliferation; type: cell-based, human; details: Supplementary Fig. 9
Summary of the method: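 Growth was followed by IncuCyte live-cell confluence imaging every 4 h. Initial seeding was 1.5 × 10^3 cells/well in 96-well plates, with duplicate replicates. Cells were cultured in DMEM with 10% FBS. ENO1-intact cell lines were used as comparators.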

Enolase 2 = Enolase 2 (Homo sapiens, UniProt P09104); test: Cellular thermal shift assay in intact D423 ENO2 glioma cells; type: cell-based; details: 100 μM, without inhibitor ~65 °C
Summary of the method: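 D423 glioma cells overexpressing ENO2, grown in DMEM with 10% FBS, treated one day with 100 μM test compound or vehicle. Trypsinized, PBS-washed, resuspended in PBS at 0.5 × 10^6 cells/mL, heated on a 50–90 °C gradient. Lysed with twice the volume of 20 mM Tris-HCl, 1 mM EDTA, 1 mM β-mercaptoethanol pH 7.4, plus one dry-ice freeze-thaw. Soluble ENO2 followed by immunoblotting.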

Salmonella = details: cited from earlier work
[10] = test system: D423 ENO1-deleted glioma cells; test: Proliferation; type: cell-based, human
Summary of the method: as §2

E. coli = details: cited from earlier work
ENO1-intact glioma cells = test: Toxicity to ENO1-intact cells; type: cell-based, human; details: 10 μM, four days
[11] = test system: D423 ENO1-deleted glioma cells; test: 13C-1 glucose isotope tracing; type: cell-based, human; details: 10 μM; for conversion of 13C-1 glucose to 13C-3 glycerate: 72 hours
Summary of the method: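 Glucose-free DMEM supplemented with 10 mM 13C-1 glucose; test compound at 10 μM. Media extracted with 80% methanol at −80 °C, centrifuged, lyophilised, redissolved in D2O and analysed by proton-decoupled 13C NMR. Glycerate was read as the peak at 64 ppm, also expressed as a ratio to 13C-3 lactate. Isogenic ENO1-rescued D423 cells served as comparison.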

Staphylococcus = details: cited from earlier work
[12] = test system: D423 ENO1-deleted glioma cells; test: Cell density; type: cell-based, human; details: 72 hours
Summary of the method: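 Cells were seeded at 1 × 10^4 cells/well in 96-well plates and treated the next day. They were then held either under hypoxia (0.1% O2, 5% CO2) or normoxia for 72 h. Cells were fixed in 10% formalin and stained with crystal violet. Dye was extracted with 10% acetic acid and absorbance read at 595 nm.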

[13] = test system: D423 ENO1-deleted glioma cells; test: Mass spectrometric determination of 3-PGA and PEP; type: cell-based, human; details: 10 μM and 25 μM, 72 hours
Summary of the method: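 D423 ENO1-deleted glioma cells and isogenic ENO1-rescued controls were grown in DMEM with 10% FBS. They were treated with vehicle, 10 μM or 25 μM test compound for 72 h. Polar metabolites were extracted with 80% methanol at −80°C and quantified by mass spectrometry to give the 3-PGA/PEP ratio. Each bar is an independently treated culture; comparisons used unpaired two-tailed t-tests with Bonferroni correction.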

[14] = 2 weeks, YO-PRO-1 positive cells

T1 sequence (P09104 whole entry): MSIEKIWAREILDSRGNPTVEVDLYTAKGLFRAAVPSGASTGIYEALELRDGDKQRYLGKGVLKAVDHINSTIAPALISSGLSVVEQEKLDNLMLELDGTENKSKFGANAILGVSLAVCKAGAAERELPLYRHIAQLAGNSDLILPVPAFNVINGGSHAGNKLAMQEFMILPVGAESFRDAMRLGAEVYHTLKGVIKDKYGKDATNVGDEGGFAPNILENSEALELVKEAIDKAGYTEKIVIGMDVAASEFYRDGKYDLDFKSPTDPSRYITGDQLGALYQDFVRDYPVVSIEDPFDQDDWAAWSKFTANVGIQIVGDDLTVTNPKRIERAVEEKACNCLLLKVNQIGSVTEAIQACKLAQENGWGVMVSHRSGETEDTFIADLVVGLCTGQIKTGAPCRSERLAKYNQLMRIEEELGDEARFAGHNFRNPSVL
Enolase (Homo sapiens, UniProt P09104), sequence (P09104 whole entry): as above
Enolase 2, sequence (P09104 whole entry): as above
Triosephosphate isomerase, sequence (P60174 whole entry): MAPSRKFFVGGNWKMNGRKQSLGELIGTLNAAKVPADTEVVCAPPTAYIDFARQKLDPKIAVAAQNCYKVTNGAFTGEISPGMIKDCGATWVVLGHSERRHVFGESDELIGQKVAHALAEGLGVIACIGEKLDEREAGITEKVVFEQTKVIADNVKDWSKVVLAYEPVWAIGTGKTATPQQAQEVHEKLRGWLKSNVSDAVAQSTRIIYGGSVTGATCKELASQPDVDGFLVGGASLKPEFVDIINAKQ

Compound: O=C1C(P(=O)(O)O)CCN1O (stereo not drawn) [deoxy-SF2312, 1-hydroxy-2-oxopyrrolidin-3-ylphosphonic acid]
- kinetics with respect to substrate 2-PGA (Enolase [1]; ENO2 (Fig. 1d)): clear competitive kinetics
- IC50 (Enolase [2]; read-out: IC50 as an enolase inhibitor): ~2 µM

Compound: O=C1C(P(=O)(O)O)CC(O)N1O (stereo not drawn) [SF2312, (1,5-dihydroxy-2-oxopyrrolidin-3-yl)phosphonic acid]
- antibiotic activity (fungi): no activity
- effect on thermal stability of Triosephosphate isomerase [3]: Neither PhAH nor SF2312 affected the thermal stability
- time after initiation of treatment at which declines in ATP occurred [4]: 8 h
- stability of stereocenters [5]: both stereocenters underwent spontaneous epimerization
- concentration inhibiting proliferation ([6]; 2 weeks treatment course, ectopically re-expressing ENO1): above 200 μM
- concentration at which induction of cell death is seen [6, 14]: 400 µM
- shift in the thermal denaturation of ENO2 (ENO2 [7]): ~ 9.5 °C
- melting temperature (Tm) of ENO2 (ENO2 [7]; without inhibitor ~63 °C): ~ 72.5 °C
- effect on thermal stability of Vinculin (Vinculin): Neither PhAH nor SF2312 affected the thermal stability
- stabilization of recombinant human ENO2 (shift of thermal denaturation curve) (ENO2 [8]): ~ 12 °C
- toxicity against Gli56 versus ENO1-intact cell lines [9]: selective toxicity
- shift of the thermal melting curve of ENO2 in intact glioma cells (Enolase 2): ~ 15 °C
- antibiotic activity (Salmonella): strong activity
- concentration inhibiting proliferation ([10]; 2 weeks treatment course): low μM range
- concentration at which induction of cell death starts [10, 14]: 12.5 µM
- kinetics with respect to substrate 2-PGA (Enolase [1]; ENO2, at IC50): non-competitive kinetics
- kinetics with respect to substrate 2-PGA (Enolase [1]; ENO2, at higher concentrations of inhibitor): competitive kinetics
- type of inhibitor (on/off rate) (Enolase [2]; order of addition of inhibitor and substrate): slow-on/slow-off inhibitor
- antibiotic activity (E. coli): weak activity
- toxicity (ENO1-intact glioma cells): non-toxic
- conversion of 13C-1 glucose to 13C-3 glycerate [11]: dramatically increases
- glucose consumption and lactate production in media ([11]; four days, 13C-1 glucose, D423 and Gli56 ENO1 deleted cells): profound inhibition of glucose consumption
- antibiotic activity (Staphylococcus): strong activity
- concentrations at which cells were essentially eradicated ([12]; hypoxia (0.1% O2)): > 6.25 µM
- eradication of cells ([12]; normoxia, 100 μM inhibitor): no eradication was observed
- ratio of 3-PGA/PEP [13]: dramatic increase

Compound: O=C(CP(=O)(O)O)NO [PhAH, Phosphonoacetohydroxamate, reference compound]
- effect on thermal stability of Triosephosphate isomerase [3]: Neither PhAH nor SF2312 affected the thermal stability
- shift in the thermal denaturation of ENO2 (ENO2 [7]): ~ 6 °C
- effect on thermal stability of Vinculin (Vinculin): Neither PhAH nor SF2312 affected the thermal stability
- stabilization of recombinant human ENO2 (shift of thermal denaturation curve) (ENO2 [8]): ~ 6 °C
- toxicity against Gli56 versus ENO1-intact cell lines [9]: selective toxicity
- shift of the thermal melting curve of ENO2 in intact glioma cells (Enolase 2): ~ 6 °C
- conversion of 13C-1 glucose to 13C-3 glycerate [11]: to a lesser extent
- concentration at which potentiation of toxicity by hypoxia is evident ([12]; hypoxia vs normoxia): 200 µM
